# Assay outcomes deposited in PubChem by several laboratories.
# This is a sample that favours compounds with a hit; in the whole collection about 2.9% have one here.
# RBBP9 inhibitor = blocks human serine hydrolase RBBP9 | O75884 | recombinant RBBP9, FP-Rh probe fluorescence polarization | inhibition, % at 7.94 µM | 0.2% of 220,000 active | AID 1515;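 active = inhibition above the campaign mean of all tested compounds plus 3 SD, cut at about 14% in these data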
#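 Material: RBBP9 protein. Amount: RBBP9 at 2.5 µM in dispensed solution, before mixing. Schedule: 30 min then 45 min, 25 °C. Medium: Tris buffer pH 8.0, NaCl, Pluronic. Measured by: fluorescence polarization. Measure: percent inhibition from mP, scaled between DMSO and no-protein wells. Replication: one well per compound.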
# RanGTP-Imp inh = disruptors of Ran-importin-beta complex formation – biochemical, FRET, CFP-Ran, YFP-importin-beta, homogeneous, primary screen; 1.1% of 300,000 active; cell-free CFP-Ran/YFP-importin-beta FRET ratio; inhibition, % (no concentration beside the values);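 active = more than half of the replicate wells show a fall in the fluorescence ratio signal beyond about 16%, limit read from the data, passing the limit was not always enough; inconclusive = exactly half of the replicate wells pass the set limit; inactive = fewer than half of replicates pass the limit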
# Runt-SMMHC FRET = inhibitors of human RUNX1 Runt domain binding to CBFb-SMMHC | Cerulean-Runt/Venus-CBFb-SMMHC FRET ratio 530/480, 1 h | inhibition, % at 20 µM | 0.74% of 220,000 active | AID 1434;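 active = mean inhibition across duplicate retests at 20 µM reaching about 50%, limit read from the data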;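 also: inhibitors lower the FRET ratio by blocking Runt binding to CBFb-SMMHC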
# Target sequence (Q01196 whole entry, looked up, the tested form may be a part): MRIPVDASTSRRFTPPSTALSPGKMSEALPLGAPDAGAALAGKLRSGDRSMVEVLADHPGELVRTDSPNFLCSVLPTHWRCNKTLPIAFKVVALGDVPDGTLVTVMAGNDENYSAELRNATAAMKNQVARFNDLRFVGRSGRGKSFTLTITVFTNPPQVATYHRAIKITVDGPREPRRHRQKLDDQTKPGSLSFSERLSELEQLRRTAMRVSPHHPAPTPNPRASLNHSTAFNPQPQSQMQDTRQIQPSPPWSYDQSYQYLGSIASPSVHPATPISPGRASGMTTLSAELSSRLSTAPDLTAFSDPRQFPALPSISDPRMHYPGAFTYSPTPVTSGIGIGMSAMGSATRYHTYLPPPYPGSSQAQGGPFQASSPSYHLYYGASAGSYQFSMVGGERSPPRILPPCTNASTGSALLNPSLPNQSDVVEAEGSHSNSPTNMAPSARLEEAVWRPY
# Target sequence (Q13951 whole entry, looked up, the tested form may be a part): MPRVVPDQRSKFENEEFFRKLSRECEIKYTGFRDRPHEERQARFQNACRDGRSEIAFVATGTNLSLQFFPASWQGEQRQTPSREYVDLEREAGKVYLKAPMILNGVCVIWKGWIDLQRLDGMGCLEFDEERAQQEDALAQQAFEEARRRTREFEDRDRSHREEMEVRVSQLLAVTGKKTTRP
# PfM18AAP inh = blocks P. falciparum M18 aspartyl aminopeptidase | recombinant PfM18AAP, H-Glu-NHMec fluorogenic cleavage | 1.2% of 290,000 active | AID 1822 | inhibition, % at 7.35 µM;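 active = inhibition above the campaign mean inhibition over all tested compounds plus 3 SD, cut at about 28% in these data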
# Hck-Nef inh = human Hck-Nef kinase inhibition; P08631; Recombinant Hck-YEEI plus Nef, Z-Lyte FRET kinase assay; inhibition, % at 20 µM; 0.68% of 220,000 active; AID 463187;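 active = Hck-Nef kinase inhibition above about 50%, limit read from the data; inactive = inhibition below that limit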
# Runt-CBFb FRET = Runt domain-CBFb interaction inhibition; inhibition, % at 20 µM; 0.46% of 220,000 active; Cerulean-Runt/Venus-CBFb FRET ratio 530/480, 1 h; AID 1496; Q01196+Q13951;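 active = inhibition over about 50% at 20 µM in the single-dose screen, limit read from the data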
#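 Assay system: Cerulean-Runt domain fusion protein, energy donor; Signal: fluorescence energy transfer, 422 nm excitation, 530/480 nm emission; Timing: 1 h compound exposure, room temperature; Control set: unlabeled CBFb; Medium: Tris buffer pH 7.5 with salts and BSA; Compound: single test concentration of 20 µM, 1% DMSO final; Probe or stimulus: Venus-CBFb 100 nM.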
# RBBP9 inh conf = confirmation of human RBBP9 inhibitors; shares compounds with RBBP9 inhibitor; inhibition, % at 7.94 µM; 36% of 410 active; recombinant RBBP9, FP-Rh probe fluorescence polarization;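 active = inhibition above the hit cutoff derived for the primary screen, cut at about 15% in these data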
# Numbers stand for hits; . = inactive; ? = inconclusive; / = no result shown.
SMILES,RBBP9 inhibitor,RanGTP-Imp inh,Runt-SMMHC FRET,PfM18AAP inh,Hck-Nef inh,Runt-CBFb FRET,RBBP9 inh conf
Cc1cccc(SCC(=O)Nc2ccc3c(c2)OCCO3)c1,/,.,/,.,/,/,/
Nc1nc(SCC(=O)NCCO)nc2sc3c(c12)CCCC3,.,?,.,.,.,.,/
COc1cccc(/C=N/NC(=O)COc2cccc3cccnc23)c1O,.,.,.,.,.,.,/
COc1ccc(OC)c(NC(=O)c2cccnc2Sc2cc(C)ccc2C)c1,41,.,.,.,.,.,.
CC1=CC(=NOC(=O)/C=C/c2ccccc2)C=C(C)C1=O,17,?,.,.,.,.,79
Cc1ccc(N(CC(=O)N/N=C/c2cc(C)n(-c3ccccc3)c2C)S(C)(=O)=O)c(C)c1,17,.,.,.,.,.,.
CCc1ccccc1Nc1ccc(C(=O)O)cc1N,.,.,.,.,.,.,/
Cc1cc(C)nc(Sc2c(C)nn(-c3ccccc3)c2C)n1,15,.,.,.,.,.,.
Oc1ccc(/C=N/Nc2ccnc3cc(Cl)ccc23)cc1O,25,.,.,29,.,.,97
COC1OC(COC(=O)c2ccccc2)C(OC(=O)c2ccccc2)C1OC(=O)c1ccccc1 (stereo unspecified),/,.,/,.,/,/,/
O=C(Nc1cccc(Cl)c1)Nc1sccc1-c1nc2ccccc2s1,15,.,.,.,.,.,19
N#CC1=C(N)Oc2ccc3ccc(O)cc3c2C1c1ccsc1 (stereo unspecified),53,.,.,.,.,.,47
CCOC(=O)/C=C/C(=O)OCC(=O)Nc1ccc(Cl)cn1,.,.,.,.,.,.,/
Cc1cc(C(F)(F)F)c2c(C)nn(-c3ccccc3)c2n1,/,.,/,/,/,/,/
CCOC(=O)c1c(C)[nH]c(C)c1S(=O)(=O)N1CCN(C(=O)c2ccco2)CC1,/,.,/,.,/,/,/
Cc1cc(N2C(=O)C(O)=C(C(=O)c3cc4ccccc4o3)C2c2ccc(Cl)cc2)no1 (stereo unspecified),/,.,/,.,/,/,/
CC(C)[C@H](NC(=O)[C@H](Cc1ccccc1)n1c(=O)[nH]c2ccccc2c1=O)C(=O)N1CCC[C@H]1C(=O)O,/,.,/,.,/,/,/
CCOC(=O)C1=C(SCC(=O)Nc2ccccc2)NC(=O)C(C#N)C12CCCCC2 (stereo unspecified),15,.,.,.,.,.,.
N#Cc1ccsc1NC(=O)CSc1ncn[nH]1,15,.,.,.,.,.,.
O=C(Nc1oc2ccc(Cl)cc2c(=O)c1-c1ccc(F)cc1)c1ccco1,/,.,/,.,/,/,/
O=C(Cn1ccc([N+](=O)[O-])n1)N1CCCCCC1,16,.,.,.,.,.,.
CCCCCCCC1CC(CSC(=N)N)OC1=O (stereo unspecified),23,.,.,.,.,.,.
O=c1c2ccccc2[nH]c(=S)n1CCCN1CCOCC1,15,.,.,.,.,.,.
Cc1ccc(NC(=O)c2cccc(S(=O)(=O)N3CCN(C)CC3)c2)cc1F,/,.,/,.,/,/,/
Cc1ccc(S(=O)(=O)NCCC(=O)N2CCN(Cc3ccccc3)CC2)cc1,29,.,.,.,.,.,.
SMILES,RBBP9 inhibitor,RanGTP-Imp inh,Runt-SMMHC FRET,PfM18AAP inh,Hck-Nef inh,Runt-CBFb FRET,RBBP9 inh conf
COc1ccc(S(=O)(=O)NCC(=O)N(CC(=O)NCc2ccco2)Cc2ccc(F)cc2)cc1,/,.,/,.,/,/,/
Cc1ccc(-c2nc3ccccc3s2)cc1NC(=S)NC(=O)c1ccccc1,.,.,.,.,.,.,/
CC(C)(C)c1ccc(OCCC(=O)NCC(c2cccs2)N2CCOCC2)cc1 (stereo unspecified),/,.,/,/,/,/,/
Cc1cc(C(=O)NN=C2C3CC4CC(C3)CC2C4)c2ccccc2n1,15,.,.,.,.,.,.
Cc1ccc(S(=O)(=O)N(CC(=O)Nc2ccccc2C(=O)O)c2ccc(Cl)cc2)cc1,.,.,.,.,.,.,/
CCOc1ccc(S(=O)(=O)Nc2ccc(S(=O)(=O)N3CCCCC3)cc2)cc1,15,.,.,.,.,.,.
CC1CN(Cc2c(O)ccc3c2oc(=O)c2ccccc23)CC(C)O1 (stereo unspecified),19,.,.,.,.,.,63
O=C(CCCn1cncn1)N1CCCC(Nc2ccc(F)cc2)C1 (stereo unspecified),/,.,/,.,/,/,/
Cc1c(O)ccc(C(=O)CN2CCN(c3ccc(F)cc3)CC2)c1O,/,.,/,.,/,/,/
O=c1c2ccccc2nc(/C=C/c2cccnc2)n1Cc1ccccc1,15,?,.,.,.,.,55
CCOC(=O)C1CCN(C(=O)COC(=O)c2ccccc2C(=O)c2ccc(Cl)cc2)CC1,/,.,/,/,/,/,/
O=C(CN1CCCc2ccccc21)NCCc1ccc(F)cc1,.,.,.,.,.,.,/
Cc1ccc2c(c1)c1cccc3c1n2CCN3CCC(N)=O,17,.,.,.,.,.,.
Cn1c(CC(=O)Nc2ccccc2Cl)nnc1SCC(=O)NC1CCCCC1,/,.,/,.,/,/,/
CCCCCCNC(=O)C(C#N)c1nc2ccccc2nc1N1CCOCC1 (stereo unspecified),.,.,.,.,.,.,/
CC(=O)Nc1cc(C(=O)NCc2ccco2)ccc1Sc1ccc(Cl)cc1,.,.,.,.,.,.,/
CS(=O)(=O)N(CC(=O)Nc1cccnc1)c1ccc2c(c1)OCO2,14,.,.,.,.,.,.
Cc1c(C(=O)NC2=NCCS2)oc2ccccc12,.,.,.,.,.,.,/
CCn1c(C(=O)NCc2cccnc2)cc2sc(Cl)cc21,15,.,.,.,.,.,.
COC(=O)CC(=O)CSc1nc2c(cc1C#N)CCC2,24,.,.,.,.,.,.
CCCCOP(=O)(OCCCC)C1(NS(=O)(=O)c2ccccc2)C=CC(=O)c2ccccc21 (stereo unspecified),24,.,.,.,.,.,16
O=C(NN=C1CCCC1)c1ccccc1OCCOc1ccccc1,23,.,.,.,.,.,.
CC(C)NC(=O)CCS(=O)(=O)c1ccc(Br)s1,18,.,.,.,.,.,.
CCOc1cc(C2C(C#N)=C(N)OC(C)=C2C(C)=O)c(Br)c(Br)c1OC(C)C (stereo unspecified),.,.,.,.,.,.,/
C=CCN1C(=O)c2ccc(C(=O)N(C)CC(=O)Nc3ccccc3C(F)(F)F)cc2C1=O,/,?,/,.,/,/,/
SMILES,RBBP9 inhibitor,RanGTP-Imp inh,Runt-SMMHC FRET,PfM18AAP inh,Hck-Nef inh,Runt-CBFb FRET,RBBP9 inh conf
CC1(C)Cc2c(ccc3ccccc23)C(=O)N1,.,.,.,.,.,.,/
CCOC(=O)Cc1nn(C)c(=O)c2ccccc12,16,.,.,.,.,.,.
Cc1ccc(OC(=O)c2ccc([N+](=O)[O-])cc2Cl)cn1,/,.,/,.,/,/,/
Cc1ccsc1C1NC(=O)c2c(sc3c2CCCC3)N1 (stereo unspecified),.,.,.,.,.,.,/
O=C(NC(=S)Nc1ccccc1F)C1CCCCC1,/,.,/,.,/,/,/
COc1cc(/C=N/Nc2ccc(C(F)(F)F)cn2)cc(OC)c1O,17,.,.,.,.,.,15
